Article PMC3870048 (Pharmaceutical research, 2013)
Converted amounts (≈) assume the structure as drawn. Read-outs that look alike come from different tables or passages of the source.

Assays:
[1] = Donor solution solubility determination; format: physicochemical; settings: saturation solubility in 0.3 M acetate buffer pH 5.0 containing 10% propylene glycol, 32°C
[2] = Stability of codrugs in 0.3 M acetate buffer pH 5.0 at 32°C; format: physicochemical; settings: 0.3 M acetate buffer pH 5.0, 32°C
How it was run: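 Codrug was predissolved in ACN and spiked into prewarmed buffer (<1% ACN). 100 μl aliquots were taken at intervals, quenched with 900 μl ACN and held at -80°C. Analysis was by C18 HPLC-UV with ACN:acidic aqueous (70:30, pH 3.0) mobile phase and standards of 100–10,000 ng/ml. Data were fit to pseudo first-order kinetics; triplicate.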

[3] = in 43% PG, 43% ethanol containing solution; data previously reported; cited from earlier work
[4] = In vitro diffusion studies across microneedle-treated skin; format: in vitro ADME, Yucatan miniature pig; settings: skin at end of 48 h diffusion experiment
How it was run: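 Yucatan minipig skin, dermatomed 1.4-1.8 mm, pierced 20 times with a 5-needle array (100 pores per 0.95 cm2 area). Flow-through cells held at 32°C. Donor: 250 μl of excess drug in 0.3 M acetate pH 5.0 with 10% PG. Receiver: pH 7.4 water with 20% ethanol, 1.5 ml/h. At 48 h the permeation area was minced and extracted overnight in 10 ml ACN at 32°C, then analysed by HPLC; n≥3.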

[5] = earlier proof of concept study; cited from earlier work

Row | Structure (SMILES) | Solubility [1] | Pseudo first order rate constant (k) [2] | Stability (approx. half-life) [2] | Solubility [3] | NTX and DIC (parent drugs) in the skin [4] | formulation half-life [5]
1 | Cl.O=C(Cc1ccccc1Nc1c(Cl)cccc1Cl)Oc1ccc2c3c1O[C@H]1C(=O)CC[C@@]4(O)[C@@H](C2)N(CC2CC2)CC[C@]314 [Codrug I (hydrochloride salt)] | 83.8 ± 15.4 mM | – | – | – | – | –
2 | O=C(Cc1ccccc1Nc1c(Cl)cccc1Cl)O[C@@H]1CC[C@@]2(O)[C@H]3Cc4ccc(O)c5c4[C@@]2(CCN3CC2CC2)[C@H]1O5 [Codrug II] | – | 0.0052 days ^−1 | 130.88 ± 4.94 days | – | – | –
3 | O=C(Cc1ccccc1Nc1c(Cl)cccc1Cl)Oc1ccc2c3c1O[C@H]1C(=O)CC[C@@]4(O)[C@@H](C2)N(CC2CC2)CC[C@]314 [Codrug I] | – | 0.0803 days ^−1 | 8.72 ± 1.05 days | 7.23 mM (≈ 4480 µg/mL) | quantifiable | 96 to 120 h
